{
  "source": "paper PMC10107792",
  "about": "(Chemistry (Weinheim an Der Bergstrasse, Germany), 2022)",
  "key": {"[1]": {"target": "T1, MraY from S. aureus (Staphylococcus aureus, UniProt Q2FZ93)", "T1 sequence (Q2FZ93 1-321)": "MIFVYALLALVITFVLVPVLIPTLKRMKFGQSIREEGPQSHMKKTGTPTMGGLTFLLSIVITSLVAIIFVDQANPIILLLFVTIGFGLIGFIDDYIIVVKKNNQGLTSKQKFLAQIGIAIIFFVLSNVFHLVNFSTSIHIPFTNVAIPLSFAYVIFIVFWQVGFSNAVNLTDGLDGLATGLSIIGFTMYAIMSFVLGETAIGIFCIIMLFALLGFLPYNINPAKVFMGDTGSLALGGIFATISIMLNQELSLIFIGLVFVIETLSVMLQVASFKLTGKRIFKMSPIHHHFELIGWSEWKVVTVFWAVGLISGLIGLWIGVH", "assay_type": "biochemical", "in_short": "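S. aureus MraY crude membranes (final total protein ~1 mg/mL) with 50 μM undecaprenyl phosphate and 7.5 μM dansylated Park's nucleotide in 100 mM Tris-HCl pH 7.5, 200 mM KCl, 10 mM MgCl2, 0.1% Triton X-100. Fluorescence followed over time (ex 355/em 520 nm). Rate from 0–2 min linear regression; sigmoidal fit against log concentration gives IC50 ± SD. Variant: membranes pretreated with 1 mM diamide, 0 °C, 20 min (final 50 μM).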"}, "[2]": {"system": "E. coli ΔtolC", "assay": "Growth inhibition of E. coli ΔtolC", "assay_type": "cell-based", "conditions": "conjugate vs. non-conjugated 9, E. coli ΔtolC"}, "[3]": {"system": "E. coli DH5α", "assay_type": "cell-based", "conditions": "growth inhibition, efflux-competent strain, OD 600 nm"}, "[4]": {"system": "P. aeruginosa PAO1", "assay_type": "cell-based", "conditions": "growth inhibition, OD 600 nm"}, "[5]": {"system": "S. aureus", "conditions": "ref 15c; cited from earlier work"}, "[6]": {"system": "MraY", "conditions": "read-out: MraY inhibition IC50; in vitro; ref 15c; cited from earlier work"}},
  "note": "Where “and” joins values, the source holds several entries; their conditions need not be identical. Equal entries are not always repeated.",
  "data": [
    {"smiles": "CC(=O)Oc1cccc(C(=O)N[C@H]2COC(=O)[C@@H](NC(=O)c3cccc(OC(C)=O)c3OC(C)=O)[C@H](CCCNC(=O)CCSSCCCCCCCCCCC(=O)NC[C@H](NC(=O)[C@H](CCCCN)NC(=O)N[C@H](C(=O)O)C(C)C)C(=O)NCCCN[C@@H](C[C@H]3O[C@@H](n4ccc(=O)[nH]c4=O)[C@H](O)[C@@H]3O)C(=O)O)OC(=O)[C@@H](NC(=O)c3cccc(OC(C)=O)c3OC(C)=O)COC2=O)c1OC(C)=O", "note": "[(AcO)EntKL‐SS‐9]", "values": [
      {"measurement": "IC50", "setting": "[1]", "value": "123 nM and 89 nM"},
      {"measurement": "fold increase of antibacterial activity relative to 9", "setting": "[2]", "value": "ca. 11 fold"},
      {"measurement": "IC50 (E. coli DH5α)", "setting": "[3]", "value": ">100", "unit": "µg/mL"},
      {"measurement": "IC50 (P. aeruginosa PAO1)", "setting": "[4]", "value": ">100", "unit": "µg/mL"}
    ]},
    {"smiles": "CO[C@H]1[C@H](O[C@H]([C@H]2O[C@@H](n3ccc(=O)[nH]c3=O)[C@H](O)[C@@H]2O)[C@H](NCCCNC(=O)[C@@H](NC(=O)[C@@H](NC(=O)N[C@H](C(=O)O)C(C)C)[C@@H]2CCNC(=N)N2)[C@@H](OC(=O)CCCCCCCCCCCCC(C)C)C(C)C)C(=O)O)O[C@H](CN)[C@H]1O", "note": "[Compound 5, muraymycin B8]", "values": [
      {"measurement": "antibacterial activity against S. aureus", "setting": "[5]", "value": "promising antibacterial activity"},
      {"measurement": "IC50", "setting": "[6]", "value": "0.004 ± 0.0007", "unit": "nM"}
    ]}
  ]
}
